Experimental data: ChEMBL document CHEMBL3108696, “Structure-activity relationships of chromone derivatives toward the mechanism of interaction with and inhibition of breast cancer resistance protein ABCG2” (J Med Chem, 2013); call rule not given here

Tests used:
[1] = target: T1, Broad substrate specificity ATP-binding cassette transporter ABCG2 (Homo sapiens, UniProt Q9UNQ0); assay: Binding affinity to ABCG2 (unknown origin) expressed in HEK293 cells assessed as modulation of 5D3 binding at 5 uM after 45 mins by flow cytometric analysis relative to Ko143; format: cell-based; conditions: hek293, 0.75 h
T1 sequence (Q9UNQ0 whole entry): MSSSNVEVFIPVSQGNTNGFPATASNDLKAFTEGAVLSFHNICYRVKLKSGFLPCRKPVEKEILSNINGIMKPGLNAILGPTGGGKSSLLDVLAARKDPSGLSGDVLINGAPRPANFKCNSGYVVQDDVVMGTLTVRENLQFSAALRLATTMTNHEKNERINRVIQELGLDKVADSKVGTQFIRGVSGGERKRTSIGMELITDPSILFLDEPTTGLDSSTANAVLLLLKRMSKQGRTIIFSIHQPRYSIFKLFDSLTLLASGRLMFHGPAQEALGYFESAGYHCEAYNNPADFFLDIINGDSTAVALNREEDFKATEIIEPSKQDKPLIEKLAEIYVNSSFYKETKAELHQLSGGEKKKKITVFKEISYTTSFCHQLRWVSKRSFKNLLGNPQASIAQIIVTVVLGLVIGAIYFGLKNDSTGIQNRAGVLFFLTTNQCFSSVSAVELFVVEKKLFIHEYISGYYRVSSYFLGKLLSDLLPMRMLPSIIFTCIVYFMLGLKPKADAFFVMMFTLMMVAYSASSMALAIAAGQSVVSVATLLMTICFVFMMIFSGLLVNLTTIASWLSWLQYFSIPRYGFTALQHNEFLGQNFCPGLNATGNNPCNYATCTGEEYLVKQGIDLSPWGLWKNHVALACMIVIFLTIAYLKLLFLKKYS
Method in brief: (§1)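 5D3 shift assay on ABCG2-transfected HEK293 cells (0.5 × 10^6 cells/tube) in PBS with 0.5% BSA. Compound at 2 or 5 μM plus 5D3 anti-ABCG2 antibody or isotype control (1 μg/mL), 45 min at 37 °C. Anti-mouse Alexa Fluor 488 secondary (3 μg/mL), 30 min at 37 °C. Binding read by flow cytometry, expressed relative to 2 μM Ko143 (100%). Mean ± SD of ≥3 independent experiments.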

[2] = target: T1, Broad substrate specificity ATP-binding cassette transporter ABCG2; assay: Binding affinity to ABCG2 (unknown origin) expressed in HEK293 cells assessed as modulation of 5D3 binding at 2 uM after 45 mins by flow cytometric analysis relative to Ko143; format: cell-based; conditions: hek293, 0.75 h; method in brief: as §1
[3] = target: T1, Broad substrate specificity ATP-binding cassette transporter ABCG2; assay: Inhibition of human ABCG2 expressed in Sf9 insect cell membranes assessed as inhibition of quercetin-stimulated ATPase activity after 30 mins by colorimetric analysis in presence of sodium orthovanadate; conditions: for inhibition (INH): human, sf9, 0.5 h
Method in brief: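 Quercetin (2 μM)-stimulated vanadate-sensitive ATPase assay on cholesterol-loaded ABCG2 Sf9 membranes (10 μg/sample) in Tris/NaCl buffer, pH 8.0. Compound at 0.01, 0.03, 0.5 and 2 μM. ATP-Mg 3.9 mM, 30 min at 37 °C. Released phosphate read colorimetrically at 880 nm. IC50 estimated as 50% inhibition of initial activity; three independent experiments.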

[4] = target: T1, Broad substrate specificity ATP-binding cassette transporter ABCG2; assay: Inhibition of human ABCG2 ATPase activity expressed in Sf9 insect cell membranes at 2 uM after 30 mins by colorimetric analysis relative to basal control in presence of sodium orthovanadate; conditions: sf9, 0.5 h
Method in brief: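 Basal vanadate-sensitive ATPase assay on cholesterol-loaded membranes from human ABCG2-expressing Sf9 cells (0.5 mg/mL; 10 μg/sample). Buffer: 50 mM Tris-HCl, 50 mM NaCl, pH 8.0, with azide, ouabain, DTT and EGTA, ± 0.33 mM orthovanadate. Compound at 2 μM, or substrates nilotinib 0.1 μM, quercetin 2 μM, prazosin 20 μM. ATP-Mg 3.9 mM, 30 min at 37 °C. Phosphate read by molybdate/ascorbate at 880 nm.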

ABCG2 [5] = target: T2, ABCG2 (Homo sapiens, UniProt Q9UNQ0); assay: Inhibition of ABCG2 (unknown origin)-mediated pheophorbide A efflux expressed in HEK293 cells at 1 to 5 uM after 30 mins by flow cytometric analysis relative to control; format: cell-based; conditions: HEK293 cells expressing ABCG2, probe pheophorbide A, read-out: Imax
T2 sequence (Q9UNQ0 whole entry): T1 sequence (Q9UNQ0 whole entry)
Method in brief: (§2)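 Cells seeded at 1.5 × 10^5 cells/well and grown 48 h were exposed to BODIPY-prazosin (0.2 μM) or pheophorbide A (2 μM) for 30 min at 37 °C with or without compound. After washing and trypsinization, intracellular fluorescence was read by flow cytometry (FL4, ≥10 000 events). Percent inhibition = (C−M)/(Cev−M)×100, where Cev is from ABCG2-negative control cells.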

[6] = target: T1, Broad substrate specificity ATP-binding cassette transporter ABCG2; assay: Inhibition of ABCG2 (unknown origin)-mediated BODIPY-prazosin efflux expressed in HEK293 cells at 1 to 5 uM after 30 mins by flow cytometric analysis; format: cell-based; conditions: hek293, 0.5 h; method in brief: as §2
[7] = target: Multidrug resistance-associated protein 1 (Homo sapiens, UniProt P33527); assay: Inhibition of ABCC1 (unknown origin)-mediated calcein-AM efflux expressed in HEK293 cells at 5 uM after 30 mins by flow cytometric analysis; format: cell-based; conditions: hek293, 0.5 h
[8] = target: ATP-dependent translocase ABCB1 (Homo sapiens, UniProt P08183); assay: Inhibition of ABCB1 (unknown origin)-mediated rhodamine 123 efflux expressed in mouse NIH/3T3 cells at 5 uM after 30 mins by flow cytometric analysis; format: cell-based; conditions: nih/3t3, 0.5 h
ABCG2 [9] = target: T2, ABCG2; assay: Inhibition of ABCG2 (unknown origin)-mediated mitoxantrone efflux expressed in HEK293 cells at 5 to 10 uM after 30 mins by flow cytometric analysis relative to control; format: cell-based; conditions: HEK293 cells expressing ABCG2, probe mitoxantrone, read-out: Imax
[10] = target: T1, Broad substrate specificity ATP-binding cassette transporter ABCG2; assay: Inhibition of ABCG2 (unknown origin)-mediated mitoxantrone efflux expressed in HEK293 cells after 30 mins by flow cytometric analysis; format: cell-based
[11] = target: T1, Broad substrate specificity ATP-binding cassette transporter ABCG2; assay: Inhibition of ABCG2-mediated mitoxantrone efflux in mitoxantrone-selected human H460 cells after 30 mins by flow cytometric analysis; format: cell-based
ABCG2 [12] = target: T2, ABCG2; assay: Inhibition of ABCG2-mediated mitoxantrone efflux in mitoxantrone-selected human H460 cells at 5 to 10 uM after 30 mins by flow cytometric analysis relative to control; format: cell-based; conditions: probe mitoxantrone, read-out: Imax

ATP-dependent translocase ABCB1, sequence (P08183 whole entry): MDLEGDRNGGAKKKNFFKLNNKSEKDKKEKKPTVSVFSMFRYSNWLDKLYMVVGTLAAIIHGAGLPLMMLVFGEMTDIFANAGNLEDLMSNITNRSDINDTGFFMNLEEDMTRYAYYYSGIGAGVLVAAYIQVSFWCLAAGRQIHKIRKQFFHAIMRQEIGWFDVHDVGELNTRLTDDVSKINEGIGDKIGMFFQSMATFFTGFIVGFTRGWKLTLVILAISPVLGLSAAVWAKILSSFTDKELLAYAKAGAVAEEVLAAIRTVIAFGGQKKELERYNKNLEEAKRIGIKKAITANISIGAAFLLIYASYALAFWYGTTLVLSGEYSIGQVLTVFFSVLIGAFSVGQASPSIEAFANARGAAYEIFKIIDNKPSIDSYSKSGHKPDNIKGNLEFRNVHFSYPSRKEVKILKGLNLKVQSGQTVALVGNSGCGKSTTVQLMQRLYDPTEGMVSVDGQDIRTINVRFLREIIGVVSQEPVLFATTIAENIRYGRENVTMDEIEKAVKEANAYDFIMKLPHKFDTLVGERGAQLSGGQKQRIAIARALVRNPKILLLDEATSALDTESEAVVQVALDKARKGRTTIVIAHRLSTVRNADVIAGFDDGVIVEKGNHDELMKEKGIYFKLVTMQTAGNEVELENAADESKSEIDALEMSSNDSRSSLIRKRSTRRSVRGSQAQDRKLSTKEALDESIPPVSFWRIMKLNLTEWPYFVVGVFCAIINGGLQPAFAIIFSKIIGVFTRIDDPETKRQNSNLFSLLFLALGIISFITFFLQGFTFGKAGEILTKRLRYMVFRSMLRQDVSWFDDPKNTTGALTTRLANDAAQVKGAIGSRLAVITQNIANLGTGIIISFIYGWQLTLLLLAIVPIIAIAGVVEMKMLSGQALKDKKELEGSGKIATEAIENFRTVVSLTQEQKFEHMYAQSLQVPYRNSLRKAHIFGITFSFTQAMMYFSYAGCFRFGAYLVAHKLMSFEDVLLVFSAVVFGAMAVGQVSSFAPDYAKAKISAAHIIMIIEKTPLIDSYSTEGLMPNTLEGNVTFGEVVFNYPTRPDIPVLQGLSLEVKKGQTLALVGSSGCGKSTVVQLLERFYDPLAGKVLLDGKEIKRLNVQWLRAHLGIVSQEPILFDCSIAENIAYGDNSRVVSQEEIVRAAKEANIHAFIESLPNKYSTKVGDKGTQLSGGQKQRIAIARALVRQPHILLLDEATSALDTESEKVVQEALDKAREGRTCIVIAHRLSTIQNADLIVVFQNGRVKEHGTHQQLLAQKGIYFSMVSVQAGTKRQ
Multidrug resistance-associated protein 1, sequence (P33527 whole entry): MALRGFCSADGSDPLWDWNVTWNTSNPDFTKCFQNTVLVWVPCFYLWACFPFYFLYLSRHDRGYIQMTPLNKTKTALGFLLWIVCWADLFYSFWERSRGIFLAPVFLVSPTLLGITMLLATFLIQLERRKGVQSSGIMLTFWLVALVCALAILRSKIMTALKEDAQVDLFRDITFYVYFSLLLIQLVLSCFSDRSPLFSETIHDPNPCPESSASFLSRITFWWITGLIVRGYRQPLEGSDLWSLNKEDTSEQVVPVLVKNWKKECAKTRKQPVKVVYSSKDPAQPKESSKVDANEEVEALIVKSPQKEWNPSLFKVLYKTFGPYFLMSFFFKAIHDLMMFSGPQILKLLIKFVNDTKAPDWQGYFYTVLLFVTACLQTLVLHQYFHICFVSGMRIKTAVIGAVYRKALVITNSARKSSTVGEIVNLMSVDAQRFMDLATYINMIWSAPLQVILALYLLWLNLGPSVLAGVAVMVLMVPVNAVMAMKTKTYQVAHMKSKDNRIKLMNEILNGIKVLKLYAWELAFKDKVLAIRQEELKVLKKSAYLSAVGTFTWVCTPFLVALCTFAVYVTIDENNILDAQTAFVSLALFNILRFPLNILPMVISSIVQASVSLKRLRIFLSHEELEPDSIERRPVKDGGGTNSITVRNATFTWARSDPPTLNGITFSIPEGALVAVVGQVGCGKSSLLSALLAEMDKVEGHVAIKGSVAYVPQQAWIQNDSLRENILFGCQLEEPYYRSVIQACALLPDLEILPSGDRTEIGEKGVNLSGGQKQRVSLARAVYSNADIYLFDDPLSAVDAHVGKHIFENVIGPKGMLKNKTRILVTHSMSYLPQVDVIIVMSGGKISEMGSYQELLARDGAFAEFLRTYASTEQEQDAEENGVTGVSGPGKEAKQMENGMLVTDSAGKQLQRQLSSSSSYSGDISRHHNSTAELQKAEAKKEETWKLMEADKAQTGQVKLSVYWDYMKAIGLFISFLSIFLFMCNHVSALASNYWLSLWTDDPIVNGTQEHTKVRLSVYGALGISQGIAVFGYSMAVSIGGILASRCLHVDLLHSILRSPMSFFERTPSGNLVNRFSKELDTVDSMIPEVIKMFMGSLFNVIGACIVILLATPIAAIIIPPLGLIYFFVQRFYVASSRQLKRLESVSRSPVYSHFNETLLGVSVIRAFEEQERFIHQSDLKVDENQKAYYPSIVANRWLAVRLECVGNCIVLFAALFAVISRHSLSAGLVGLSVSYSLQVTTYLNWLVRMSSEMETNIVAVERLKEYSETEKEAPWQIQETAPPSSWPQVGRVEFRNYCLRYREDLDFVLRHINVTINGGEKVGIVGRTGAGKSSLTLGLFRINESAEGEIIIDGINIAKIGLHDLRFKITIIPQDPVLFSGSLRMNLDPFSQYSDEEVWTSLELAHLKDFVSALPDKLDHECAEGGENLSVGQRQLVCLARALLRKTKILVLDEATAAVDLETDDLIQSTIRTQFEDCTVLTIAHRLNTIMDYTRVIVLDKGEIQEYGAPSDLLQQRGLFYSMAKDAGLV

SMILES	Activity [1] [%]	Activity [2] [%]	IC50 [3] [nM]	inhibition (INH) [3]	inhibition (INH) [4]	Emax at 0.5 h (ABCG2 [5]) [%]	inhibition (INH) [6]	inhibition (INH) [7]	inhibition (INH) [8]	Emax at 0.5 h (ABCG2 [9]) [%]	EC50 [10] [nM]	EC50 [11] [nM]	Emax at 0.5 h (ABCG2 [12]) [%]
CN(CCc1cn(C)c2ccccc12)C(=O)c1cc(=O)c2c(OCc3ccc(Br)cc3)cccc2o1	98.9	76.4	> 2000	Dose-dependent effect	Active	80	Active	Not Active	Not Active	88	1000	500	84
CN(CCc1c[nH]c2ccccc12)C(=O)c1cc(=O)c2c(OCc3ccc(Br)cc3)cccc2o1	95.9	74.6	> 2000	Dose-dependent effect	Active	80	Active	Not Active	Not Active	105	1110	570	89
COc1ccc2[nH]cc(CCN(C)C(=O)c3cc(=O)c4c(OCc5ccc(Br)cc5)cccc4o3)c2c1	97.4	82.8	> 2000	Dose-dependent effect	Active	80	Active	Not Active	Not Active	101	960	530	96
COc1ccc2[nH]cc(CCNC(=O)c3cc(=O)c4cc(OCc5ccc(Br)cc5)ccc4o3)c2c1	99.9	93.3	530	Dose-dependent effect	Not Active	80	Active	Not Active	Not Active	108	290	100	109
CN(CCc1c[nH]c2ccccc12)C(=O)c1cc(=O)c2cc(OCc3ccc(Br)cc3)ccc2o1	79.4	47.6	> 2000	Dose-dependent effect	Not Active	–	–	–	–	54	2580	1670	50
CN(CCc1cn(C)c2ccccc12)C(=O)c1cc(=O)c2cc(OCc3ccc(Br)cc3)ccc2o1	72.1	40.9	> 2000	Dose-dependent effect	Not Active	–	–	–	–	50	2060	2150	61
O=C(NCc1cn(Cc2ccccc2)nn1)c1cc(=O)c2c(OCc3ccc(Br)cc3)cccc2o1	95.4	74.3	430	Dose-dependent effect	Not Active	–	–	–	–	78	1520	500	76
O=C(NCc1cn(Cc2ccc(Br)cc2)nn1)c1cc(=O)c2c(OCc3ccc(Br)cc3)cccc2o1	91.8	78.7	930	Dose-dependent effect	Not Active	–	–	–	–	95	570	710	76
O=C(NCc1cn(CCc2c[nH]c3ccccc23)nn1)c1cc(=O)c2c(OCc3ccc(Br)cc3)cccc2o1	105.2	93.1	250	Dose-dependent effect	Active	–	–	–	–	87	490	460	86
CN(CCc1c[nH]c2ccccc12)Cc1cc(=O)c2c(OCc3ccc(Br)cc3)cccc2o1.Cl	95.4	57.4	> 2000	Dose-dependent effect	Active	–	–	–	–	46	1770	1110	104
COc1ccc2[nH]cc(CCN(C)Cc3cc(=O)c4c(OCc5ccc(Br)cc5)cccc4o3)c2c1	102.5	82.3	820	Dose-dependent effect	Active	–	–	–	–	75	1130	600	106
